Reference: ChEMBL document CHEMBL4513216, “Probing the Open Global Health Chemical Diversity Library for Multistage-Active Starting Points for Next-Generation Antimalarials” (ACS Infect Dis, 2020)

Assay: Toxicity liver stage against HepG2, at 10uM
Assay type: cell-based
Parameters: test concentration 10 uM, cell line HepG2-A16-CD81EGFP
Settings: human, HepG2-A16-CD81EGFP cells; read-out: INHIBITION
Method in brief: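 Uninfected HepG2-A16-CD81EGFP cells, 3 × 10^3 per well, 1536-well, plated on prespotted compound at 10 μM final, parasite-free screening media added to match infected plates; puromycin 10 μM positive, DMSO 0.5% negative; run in parallel with 48 h PbLuc assay at 37 °C, 5% CO2; viability by CellTiter-Glo luminescence, normalized to controls.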

| SMILES | cytotoxicity at 10 µM [%] |
| --- | --- |
| CCN(CC)S(=O)(=O)c1ccc(C(=O)NC(C)(C)C)cc1 | -6.79 |
| N#Cc1ccc(CN2C[C@@H](F)[C@@H](OCc3nc4cnccc4[nH]3)C2)cc1 | -3.67 |
| O=C(NC[C@H]1CCCC[C@H]1O)c1cccc2[nH]c(-c3cccs3)nc12 | -6.95 |
| COc1ccc2c(ccn2CCC(=O)NCCC(=O)O)c1 | 6.81 |
| O=C1CCSCC(C(=O)N2CCC(O)CC2)N1 (stereo not given) | -4.2 |
| Cn1cccc1C(=O)NC[C@H]1C[C@@H]2CN(C(=O)c3ccno3)C[C@H]2O1 | 0.903 |
| O=C(NCC1CC[C@@]2(CNCCOC2)O1)c1cccnc1 (stereo not given in full) | 2.32 |
| CCS(=O)(=O)N1CCc2ncnc(C)c2CC1 | -0.0192 |
| CCN1CCC2(COCc3c(C)nc(N4CCOCC4)nc32)C1 (stereo not given) | -141 |
| CNC(=O)[C@@]12CCCN(c3ncccn3)[C@@H]1CN(c1ncc(F)cn1)C2 | -1.43 |
| Cc1ccccc1CSc1ncc(Br)c(C(=O)O)n1 | 6.99 |
| CSc1nc2cc(C)n(CC(N)=O)c2c(=O)n1CC(C)C | -11.3 |
| CCn1nccc1CN(C)c1[nH]cnc2nc(C)nc1-2 | -7.97 |
| CCN(CC)C(=O)CSc1nc2cc(C)nc-2c(O)n1CC | 6.58 |
| Cc1cc(C(F)(F)F)nn1CC(C)C(=O)NC(C)C (stereo not given) | 10 |
| CCn1nc(C)c2nnn(CC(=O)Nc3c(C)cccc3C)c(=O)c21 | 5.22 |
| Cc1cc(Nc2ccc(F)cn2)cc(C2CCN(Cc3ncc[nH]3)C2)n1 (stereo not given) | -8.26 |
| Cc1ccc(-c2ccccc2CC2(C(=O)NC(C)C)CCCNC2)cc1 (stereo not given) | 2.73 |
| COCC(=O)N1CCCC1c1cccc(Nc2ncc(C)s2)n1 (stereo not given) | -17 |
| c1cnc(C2CCCN2c2cnccn2)cn1 (stereo not given) | -22.6 |
| Cc1cccc(CN2CCCC2(C(N)=O)c2cnccn2)n1 (stereo not given) | -21.9 |
| CCC(=O)N1CCC(c2cncc(Oc3cccnc3)n2)CC1 | -4.69 |
| CC(=O)N1CCC(c2nccnc2-c2ccc(C(=O)O)cc2)CC1 | 11.1 |
| Cc1c(C(=O)N2CCC(c3nc(C)n4ccsc34)CC2)cnn1C | -4.41 |
| Cc1nonc1C(=O)N1CCCC(c2ncncc2-c2ccncc2)C1 (stereo not given) | 1.41 |
| COc1ccc(CN2CCc3nc(C4CCCCN4C)ncc3C2)cc1 (stereo not given) | -1.08 |
| CC(CN1CCOC1=O)NC(=O)c1cccc(C#N)c1 (stereo not given) | -8.37 |
| CCCOc1ccc2c(c1)OCC(CNC1CCc3ncnn3C1)=C2 (stereo not given) | -6.63 |

| SMILES | cytotoxicity at 10 µM [%] |
| --- | --- |
| COc1c(CNCC(=O)N2CCN(C)CC2)c(C(C)C)nn1C | 7.45 |
| O=C(CN1CCCS1(=O)=O)Nc1ccc(OC(F)F)cc1 | 1.34 |
| COCCN(CCOC)C(=O)c1cnn(C)c1-n1c(C)ccc1C | -144 |
| Cc1nc(CN2CCCCC2Cn2cccn2)nc2ccccc12 (stereo not given) | -41.5 |
| CCOCCNC(=O)CCC1CCCO1 (stereo not given) | -122 |
| CCc1nc(CSc2nnc(N)n2C2CC2)no1 | 6.12 |
| CCCN(CC1COc2ccccc2O1)C(=O)C1=NN(C)C(=O)CC1 (stereo not given) | -41 |
| CC(C)C(NC(=O)Nc1cnn(CC(N)=O)c1)c1ccc(Cl)cc1 (stereo not given) | 7.51 |
| CC(C)N1CCC(NC(=O)NCCC(=O)NCc2ccccc2)C1 (stereo not given) | -0.986 |
| CCc1nc2n(n1)CC(NCc1cc3ccccc3o1)CC2 (stereo not given) | 3.77 |
| CC(C(=O)Nc1ccccc1Sc1ccccc1)S(C)(=O)=O (stereo not given) | -1.7 |
| CCc1nc(CN(C)CC(=O)N(C)C2CC2)cs1 | -3.54 |
| COc1ccc(C)cc1C(=O)NC1(C#N)CCOCC1 | 1.98 |
| CN(C(=O)Cn1nc(-c2ccc(F)cc2)oc1=O)c1ccccc1 | -0.267 |
| CC(=O)N1CCCN(C(=O)Cc2ccc3c(c2)OCO3)CC1 | -15.1 |
| Cc1csc(C2CCCCN2C(=O)CCCn2cncn2)n1 (stereo not given) | -8.23 |
| Cn1cc(C(=O)Nc2cccc(F)c2)ccc1=O | -9.66 |
| Cc1ccc(C(C)NC(=O)N2CCNC(=O)CC2)cc1F (stereo not given) | 18.9 |
| OC(COCc1ccccc1)CSc1nnc2ccccn12 (stereo not given) | 2.95 |
| CC1CCN(S(=O)(=O)c2cccnc2)c2ccccc2S1 (stereo not given) | 5 |
| CC(C)N(C)CCNC(=O)N(C)CC1CCOCC1 | -17.2 |
| Cc1cnccc1CCNC(=O)Nc1cnc(N(C)C)nc1 | 7.75 |
| Cc1cc(=O)n2nc(Oc3ccc(F)c(F)c3)sc2n1 | -15.8 |
| CC(c1ncc(-c2ccccc2)o1)N1CCN(C(=O)C(C)(C)C)CC1 (stereo not given) | 17.4 |
| CSCCC(NC(=O)c1ccc2ccccc2n1)C(=O)O (stereo not given) | -3.09 |
| CS(=O)(=O)CCCNC1(c2ccc(Br)cc2)CCC1 | -0.0862 |
| O=C(CCc1ccsc1)N(Cc1ccccn1)C1CC1 | -4.87 |
